{
  "source": "ChEMBL document CHEMBL4627381",
  "about": "“Licochalcone A Selectively Resensitizes ABCG2-Overexpressing Multidrug-Resistant Cancer Cells to Chemotherapeutic Drugs” (J Nat Prod, 2020)",
  "key": {"HEK293 [1]": {"tested_on": "HEK293", "experiment": "Effect on etoposide-induced cytotoxicity against HEK293 cells assessed as fold change in etoposide IC50 at 0.5 uM after 72 hrs by CCK8 assay relative to etoposide IC50", "format": "cell-based", "details": "human, hek293, 72 h", "procedure,_shortened": "(§1)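 Reversal assay in parental pcDNA-HEK293 and transfected HEK293 lines (ABCB1 for colchicine, ABCC1 for etoposide, ABCG2 for mitoxantrone/topotecan). Substrate drug series was given with or without nontoxic modulator (0.5, 1.0, 2.0 or 3.0 μM) for 72 h, with a CCK-8 read-out. Fold-reversal is substrate IC50 without modulator divided by IC50 with modulator. Three independent experiments.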"}, "S1 [2]": {"tested_on": "S1", "experiment": "Induction of pheophorbide A accumulation in human S1 cells at 20 uM incubated for 1 hr by FACScan flow cytometry", "format": "functional, cell-based", "procedure,_shortened": "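Cells held drug-free 7 days. 3 × 10^5 cells were suspended in IMDM with 5% FCS and loaded with pheophorbide A (ex 395/em 670 nm) for 1 h, with or without LCA (20 μM for single-concentration accumulation) or Ko143 3 μM as reference. Read immediately by flow cytometry. Efflux inhibition was run over a concentration range; mean ± SD of three experiments.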"}, "S1 [3]": {"tested_on": "S1", "experiment": "Induction of apoptosis in human S1 cells assessed as late apoptotic cells at 10 uM incubated for 48 hrs in presence of topotecan by annexin V/propidium iodide staining based flow cytometry (reference value: 3.6%)", "format": "functional", "procedure,_shortened": "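S1 cells were exposed for 48 h to DMSO, 10 μM compound, 5 μM topotecan, or 5 μM topotecan plus 10 μM compound. They were then stained with 1.25 μg/mL annexin V–FITC and 0.1 mg/mL PI for 15 min at room temperature. 10000 cells per sample were analysed by flow cytometry; three independent experiments.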"}, "S1 [4]": {"tested_on": "S1", "experiment": "Cytotoxicity against human S1 cells after 72 hrs by MTT assay", "format": "functional, cell-based", "details": "S1, 72 h", "procedure,_shortened": "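Cells seeded at 5000/well, allowed 24 h, then exposed to a concentration series for 72 h at 37 °C in DMSO vehicle (up to 0.5% v/v). HEK293 lines were read with CCK-8 and cancer lines with MTT. IC50 was taken from fitted dose-response curves over at least three independent experiments. Lines were kept drug-free for 7 days before assay.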"}, "HEK293 [5]": {"tested_on": "HEK293", "experiment": "Effect on topotecan-induced cytotoxicity against HEK293 cells assessed as fold change in topotecan IC50 at 3 uM after 72 hrs by CCK8 assay relative to topotecan IC50", "format": "cell-based", "details": "human, hek293, 72 h", "procedure,_shortened": "as §1"}, "HEK293 [6]": {"tested_on": "HEK293", "experiment": "Induction of Calcein-AM accumulation in HEK293 cells at 20 uM incubated for 10 mins by FACScan flow cytometry", "format": "cell-based", "details": "human, hek293, 10 min", "procedure,_shortened": "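Parental HEK293 cells (3 × 10^5) were resuspended in IMDM with 5% FCS and given calcein-AM with or without 20 μM modulator for 10 min. Intracellular calcein (ex 485/em 535 nm) was measured by flow cytometry; at least three independent experiments.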"}, "S1-M1-80": {"tested_on": "S1-M1-80", "experiment": "Induction of apoptosis in human S1-M1-80 cells harboring ABCG2 (unknown origin) assessed as necrotic cells at 10 uM incubated for 48 hrs by annexin V/propidium iodide staining based flow cytometry (reference value: 0.3%)", "format": "functional"}, "[7]": {"molecular_target": "T1, Broad substrate specificity ATP-binding cassette transporter ABCG2 (Homo sapiens, UniProt Q9UNQ0)", "T1 sequence (Q9UNQ0 whole entry)": "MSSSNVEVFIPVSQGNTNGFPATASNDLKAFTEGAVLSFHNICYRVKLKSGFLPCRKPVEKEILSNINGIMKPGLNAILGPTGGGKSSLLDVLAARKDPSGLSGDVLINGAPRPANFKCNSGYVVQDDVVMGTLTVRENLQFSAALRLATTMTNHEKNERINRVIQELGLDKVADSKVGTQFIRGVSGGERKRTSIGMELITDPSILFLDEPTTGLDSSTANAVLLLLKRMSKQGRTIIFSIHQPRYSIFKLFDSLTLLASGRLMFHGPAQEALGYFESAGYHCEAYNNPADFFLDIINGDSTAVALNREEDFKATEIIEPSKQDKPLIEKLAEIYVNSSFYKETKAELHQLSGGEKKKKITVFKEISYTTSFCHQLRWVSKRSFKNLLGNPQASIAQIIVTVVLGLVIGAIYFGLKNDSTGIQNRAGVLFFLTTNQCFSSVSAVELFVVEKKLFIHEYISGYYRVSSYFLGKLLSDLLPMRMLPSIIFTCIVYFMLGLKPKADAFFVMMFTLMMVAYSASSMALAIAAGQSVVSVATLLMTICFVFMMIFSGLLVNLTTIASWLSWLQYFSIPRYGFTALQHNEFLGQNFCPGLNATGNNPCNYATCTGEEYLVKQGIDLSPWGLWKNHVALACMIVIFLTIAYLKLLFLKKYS", "experiment": "Reversal of human ABCG2-mediated multidrug resistance in HEK293/R482 cells assessed as fold change in mitoxantrone IC50 at 2 uM after 72 hrs by CCK8 assay relative to mitoxantrone IC50", "format": "cell-based", "procedure,_shortened": "(§2)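 Cells were seeded at 5000/well for 24 h, then given colchicine, etoposide, mitoxantrone or topotecan ± non-toxic modulator (0.5–3.0 μM) for 72 h, with DMSO up to 0.5%. IC50 came from fitted curves (mean ± SD, three experiments). Fold-reversal = IC50 without modulator ÷ IC50 with modulator.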"}, "LS180": {"tested_on": "LS180", "experiment": "Upregulation of ABCB1 mRNA expression in human LS180 cells at 1 uM by […] relative to control", "format": "functional"}, "HEK293 [8]": {"tested_on": "HEK293", "experiment": "Effect on mitoxantrone-induced cytotoxicity against HEK293 cells assessed as fold change in mitoxantrone IC50 at 0.5 uM after 72 hrs by CCK8 assay relative to mitoxantrone IC50", "format": "cell-based", "details": "human, hek293, 72 h", "procedure,_shortened": "as §1"}, "HEK293 [9]": {"tested_on": "HEK293", "experiment": "Effect on topotecan-induced cytotoxicity against HEK293 cells assessed as fold change in topotecan IC50 at 1 uM after 72 hrs by CCK8 assay relative to topotecan IC50", "format": "cell-based", "details": "human, hek293, 72 h", "procedure,_shortened": "as §1"}, "[10]": {"molecular_target": "Multidrug resistance-associated protein 1 (Homo sapiens, UniProt P33527)", "sequence (P33527 whole entry)": "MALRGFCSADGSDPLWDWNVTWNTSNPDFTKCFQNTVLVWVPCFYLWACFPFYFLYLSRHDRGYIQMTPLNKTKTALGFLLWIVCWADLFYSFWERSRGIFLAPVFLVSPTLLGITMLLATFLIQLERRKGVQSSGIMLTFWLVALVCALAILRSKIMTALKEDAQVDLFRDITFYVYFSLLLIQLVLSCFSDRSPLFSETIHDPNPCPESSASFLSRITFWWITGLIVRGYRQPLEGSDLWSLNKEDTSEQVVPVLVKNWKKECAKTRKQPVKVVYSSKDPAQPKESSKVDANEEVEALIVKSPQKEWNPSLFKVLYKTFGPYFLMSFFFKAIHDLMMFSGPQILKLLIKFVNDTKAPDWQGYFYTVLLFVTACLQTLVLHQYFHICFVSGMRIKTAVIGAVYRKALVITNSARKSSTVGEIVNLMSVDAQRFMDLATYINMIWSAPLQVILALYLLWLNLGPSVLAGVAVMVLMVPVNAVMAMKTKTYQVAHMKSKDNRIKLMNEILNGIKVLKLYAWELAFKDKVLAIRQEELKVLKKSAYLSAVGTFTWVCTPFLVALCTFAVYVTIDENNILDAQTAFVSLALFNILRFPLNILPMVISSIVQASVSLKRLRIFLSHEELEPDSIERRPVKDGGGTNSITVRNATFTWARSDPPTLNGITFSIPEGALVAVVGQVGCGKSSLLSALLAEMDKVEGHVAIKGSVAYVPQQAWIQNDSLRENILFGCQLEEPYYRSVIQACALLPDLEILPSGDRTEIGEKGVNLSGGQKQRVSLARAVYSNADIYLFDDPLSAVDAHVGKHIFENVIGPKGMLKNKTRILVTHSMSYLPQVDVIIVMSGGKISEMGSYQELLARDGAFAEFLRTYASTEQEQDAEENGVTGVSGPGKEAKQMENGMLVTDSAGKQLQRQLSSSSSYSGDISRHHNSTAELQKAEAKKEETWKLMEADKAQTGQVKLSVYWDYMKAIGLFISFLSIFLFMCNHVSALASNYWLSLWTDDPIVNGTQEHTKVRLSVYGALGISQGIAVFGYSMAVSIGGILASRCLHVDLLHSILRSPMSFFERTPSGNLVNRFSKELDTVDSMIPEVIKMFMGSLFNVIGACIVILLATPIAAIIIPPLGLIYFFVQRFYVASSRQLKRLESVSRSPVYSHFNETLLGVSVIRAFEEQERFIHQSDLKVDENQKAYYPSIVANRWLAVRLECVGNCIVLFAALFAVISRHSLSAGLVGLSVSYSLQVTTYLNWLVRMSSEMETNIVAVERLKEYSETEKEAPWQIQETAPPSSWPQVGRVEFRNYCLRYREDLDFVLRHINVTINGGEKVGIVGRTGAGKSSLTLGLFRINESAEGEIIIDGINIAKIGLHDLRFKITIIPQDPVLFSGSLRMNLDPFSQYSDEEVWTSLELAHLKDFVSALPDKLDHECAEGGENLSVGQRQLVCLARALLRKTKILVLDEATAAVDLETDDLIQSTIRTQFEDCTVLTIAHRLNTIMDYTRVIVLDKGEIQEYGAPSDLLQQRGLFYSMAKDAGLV", "experiment": "Modulation of human ABCC1 expressed in HEK293/MRP1 cells assessed as increase in intracellular calcein-AM accumulation at 20 uM incubated for 10 mins by FACScan flow cytometry", "format": "cell-based", "procedure,_shortened": "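Cells held drug-free 7 days. 3 × 10^5 cells in IMDM with 5% FCS were loaded with calcein-AM for 10 min, with or without 20 μM LCA. Reference inhibitors were tariquidar 3 μM (ABCB1) and MK-571 25 μM (ABCC1). Calcein fluorescence (ex 485/em 535 nm) was read by flow cytometry; at least three independent experiments.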"}, "[11]": {"molecular_target": "T1, Broad substrate specificity ATP-binding cassette transporter ABCG2", "experiment": "Reversal of ABCG2 (unknown origin)-mediated multidrug resistance in human H460-MX20 cells assessed as fold change in topotecan IC50 at 2 uM after 72 hrs by MTT assay relative to topotecan IC50", "format": "cell-based", "procedure,_shortened": "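Cells held drug-free 7 days, seeded at 5000 per well for 24 h, then exposed 72 h to mitoxantrone or topotecan dilutions with DMSO (≤0.5%), LCA 0.5–3.0 μM, or Ko143 1.0 μM. Viability was read by MTT. IC50 came from fitted dose-response curves of three independent experiments. Fold-reversal = IC50 without modulator divided by IC50 with modulator.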"}, "[12]": {"molecular_target": "T1, Broad substrate specificity ATP-binding cassette transporter ABCG2", "experiment": "Reversal of human ABCG2-mediated multidrug resistance in HEK293/R482 cells assessed as fold change in mitoxantrone IC50 at 0.5 uM after 72 hrs by CCK8 assay relative to mitoxantrone IC50", "format": "cell-based", "procedure,_shortened": "as §2"}},
  "note": "pIC50: −log10 of the molar value. Calls of active or inactive are those of the source. The calls are words filed in the database; no cut-off is given here.",
  "data": [
    {"molecule": "C=CC(C)(C)c1cc(/C=C/C(=O)c2ccc(O)cc2)c(OC)cc1O", "note": "[LICOAGROCHACONE A]", "values": [
      {"measurement": "fold change (FC)", "setting": "HEK293 [1]", "result": 0.7},
      {"measurement": "Activity", "setting": "S1 [2]", "result": "inactive"},
      {"measurement": "Activity", "setting": "S1 [3]", "result": 22.5, "unit": "%"},
      {"measurement": "pIC50", "setting": "S1 [4]", "result": "4.30 to 5.00"},
      {"measurement": "fold change (FC)", "setting": "HEK293 [5]", "result": 1},
      {"measurement": "Activity", "setting": "HEK293 [6]", "result": "Non-Toxic"},
      {"measurement": "Activity", "setting": "S1-M1-80", "result": 0.2, "unit": "%"},
      {"measurement": "fold change (FC)", "setting": "[7]", "result": 6.5},
      {"measurement": "fold change (FC)", "setting": "LS180", "result": "2 - 6"},
      {"measurement": "fold change (FC)", "setting": "HEK293 [8]", "result": 0.9},
      {"measurement": "fold change (FC)", "setting": "HEK293 [9]", "result": 1},
      {"measurement": "Activity", "setting": "[10]", "result": "Not Active"},
      {"measurement": "fold change (FC)", "setting": "[11]", "result": 8.9},
      {"measurement": "fold change (FC)", "setting": "[12]", "result": 2.7}
    ]}
  ]
}
